Test results as given in ChEMBL document CHEMBL1127623, “Synthesis and structure-activity relationships of the novel homopropargylamine antimycotics” (1994).
Values after ≈ are worked out from the molar mass of the structure shown.

How the values were obtained:
Aspergillus fumigatus = test: Tested in vitro for minimum inhibitory concentration against Aspergillus fumigatus; format: functional
Summary of the method: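 Tube dilution in Sabouraud's dextrose broth (pH 6.5). Compounds were dissolved in DMSO and serially diluted in medium. The inoculum was harvested by spatula from Kimmig agar cultures grown 21 days at 30 °C. Tubes were read after 72 h at 30 °C. MIC was the lowest concentration with no macroscopically detectable growth.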

[1] = system: Trichophyton mentagrophytes; test: Tested in vitro for minimum inhibitory concentration against Trichophyton mentagrophytes
Microsporum canis = test: Tested in vitro for minimum inhibitory concentration against microsporum canis; format: functional
Summary of the method: (§1)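 Serial dilutions were made from DMSO solutions into Sabouraud's dextrose broth (pH 6.5) in glass tubes. Inoculum was taken by spatula from Kimmig agar cultures grown 21 days at 30 °C. Incubation was 7 days at 30 °C. MIC was the lowest concentration at which growth was macroscopically undetectable.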

Candida parapsilosis = test: Tested in vitro for minimum inhibitory concentration against candida parapsilosis 39; format: functional; conditions: Lodderomyces parapsilosis
Summary of the method: (§2)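 Yeast broth dilution in malt extract broth (pH 4.8) in glass tubes, with compounds in DMSO serially diluted in medium. Blastospores came from cultures shaken about 30 h at 37 °C in yeast nitrogen base. Growth was read after 48 h at 30 °C. MIC was the lowest concentration without macroscopically visible growth.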

Candida albicans [2] = test: Tested in vitro for minimum inhibitory concentration against candida albicans 124; format: functional; summary of the method: as §2
Sporothrix schenckii = test: Tested in vitro for minimum inhibitory concentration against sporothrix schenck ii; format: functional; summary of the method: as §1
Candida albicans [3] = test: Tested in vitro for minimum inhibitory concentration against candida albicans 9; format: functional; summary of the method: as §2

| MIC (Aspergillus fumigatus) [µg/mL] | MIC [1] [µg/mL] | MIC (Microsporum canis) [µg/mL] | MIC (Candida parapsilosis) [µg/mL] | MIC (Candida albicans [2]) [µg/mL] | MIC (Sporothrix schenckii) [µg/mL] | MIC (Candida albicans [3]) [µg/mL] | SMILES |
| --- | --- | --- | --- | --- | --- | --- | --- |
| 0.2 (≈ 0.682 µM) | 0.05 (≈ 0.17 µM) | 0.02 (≈ 0.0682 µM) | 3.13 (≈ 10.7 µM) | 200 (≈ 682 µM) | 12.5 (≈ 42.6 µM) | 50 (≈ 170 µM) | CCN(CCC#CC(C)(C)C)Cc1cccc2ccccc12 |
| 50 (≈ 170 µM) | 0.8 (≈ 2.73 µM) | 3.13 (≈ 10.7 µM) | 100 (≈ 341 µM) | 200 (≈ 682 µM) | 12.5 (≈ 42.6 µM) | 100 (≈ 341 µM) | CN(CCC#CC(C)(C)C)CCc1cccc2ccccc12 |
| 50 (≈ 172 µM) | 0.05 (≈ 0.172 µM) | 0.5 (≈ 1.72 µM) | 6.25 (≈ 21.4 µM) | > 200 | 1.56 (≈ 5.35 µM) | > 200 | C=C(C#CC(C)(C)C)CN(C)Cc1cccc2ccccc12 |
| 50 (≈ 170 µM) | 0.05 (≈ 0.17 µM) | 0.2 (≈ 0.682 µM) | 0.8 (≈ 2.73 µM) | 200 (≈ 682 µM) | 1.56 (≈ 5.32 µM) | > 200 | CN(CCCC#CC(C)(C)C)Cc1cccc2ccccc12 |
| > 200 | 12.5 (≈ 40.7 µM) | 25 (≈ 81.3 µM) | > 200 | > 200 | > 200 | 200 (≈ 650 µM) | CN(CCCCC#CC(C)(C)C)Cc1cccc2ccccc12 |
| 0.05 (≈ 0.163 µM) | 0.003 (≈ 0.00976 µM) | 0.003 (≈ 0.00976 µM) | 0.4 (≈ 1.3 µM) | 25 (≈ 81.3 µM) | 1.56 (≈ 5.07 µM) | 12.5 (≈ 40.7 µM) | CCCC(C)(C)C#CCCN(C)Cc1cccc2ccccc12 |
| 0.1 (≈ 0.341 µM) | 0.006 (≈ 0.0204 µM) | 0.01 (≈ 0.0341 µM) | 1.56 (≈ 5.32 µM) | 50 (≈ 170 µM) | 3.13 (≈ 10.7 µM) | 12.5 (≈ 42.6 µM) | CCC(C)(C)C#CCCN(C)Cc1cccc2ccccc12 |
| 0.1 (≈ 0.358 µM) | 0.006 (≈ 0.0215 µM) | 0.01 (≈ 0.0358 µM) | 1.56 (≈ 5.58 µM) | 50 (≈ 179 µM) | 3.13 (≈ 11.2 µM) | 50 (≈ 179 µM) | CN(CCC#CC(C)(C)C)Cc1cccc2ccccc12 |
| > 200 | 12.5 (≈ 47.1 µM) | 25 (≈ 94.2 µM) | > 200 | > 200 | > 200 | 200 (≈ 754 µM) | CN(CC#CC(C)(C)C)Cc1cccc2ccccc12 |
| 0.2 (≈ 0.586 µM) | 0.01 (≈ 0.0293 µM) | 0.006 (≈ 0.0176 µM) | 0.4 (≈ 1.17 µM) | 12.5 (≈ 36.6 µM) | 3.13 (≈ 9.17 µM) | 6.25 (≈ 18.3 µM) | CN(CCC#CC(C)(C)c1ccccc1)Cc1cccc2ccccc12 |
| > 200 | 1.56 (≈ 5.32 µM) | 1.56 (≈ 5.32 µM) | 100 (≈ 341 µM) | > 200 | > 200 | 200 (≈ 682 µM) | CC(CC#CC(C)(C)C)N(C)Cc1cccc2ccccc12 (configuration not stated) |
| > 50 | 1.56 (≈ 5.58 µM) | 1.56 (≈ 5.58 µM) | 50 (≈ 179 µM) | 100 (≈ 358 µM) | 6.25 (≈ 22.4 µM) | 50 (≈ 179 µM) | CN(CC#CC(C)(C)C)CCc1cccc2ccccc12 |
| > 200 | 0.8 (≈ 2.73 µM) | 0.8 (≈ 2.73 µM) | 200 (≈ 682 µM) | > 200 | 12.5 (≈ 42.6 µM) | > 200 | CC(C#CC(C)(C)C)CN(C)Cc1cccc2ccccc12 (configuration not stated) |
| 1.56 (≈ 5.86 µM) | 0.4 (≈ 1.5 µM) | 0.4 (≈ 1.5 µM) | > 200 | > 200 | > 200 | 200 (≈ 751 µM) | CC(C)(C)C#CCCOCc1cccc2ccccc12 |
| > 200 | 100 (≈ 296 µM) | 100 (≈ 296 µM) | 25 (≈ 74.1 µM) | > 200 | > 200 | > 200 | CCN(Cc1cccc2ccccc12)C(=O)OCCC#CC(C)(C)C |

| SMILES | MIC (Aspergillus fumigatus) [µg/mL] | MIC [1] [µg/mL] | MIC (Microsporum canis) [µg/mL] | MIC (Candida parapsilosis) [µg/mL] | MIC (Candida albicans [2]) [µg/mL] | MIC (Sporothrix schenckii) [µg/mL] | MIC (Candida albicans [3]) [µg/mL] |
| --- | --- | --- | --- | --- | --- | --- | --- |
| CN(C/C=C/C#CC(C)(C)C)Cc1cccc2ccccc12 [TERBINAFINE] | 0.8 (≈ 2.75 µM) | 0.003 (≈ 0.0103 µM) | 0.006 (≈ 0.0206 µM) | 0.8 (≈ 2.75 µM) | 25 (≈ 85.8 µM) | 0.4 (≈ 1.37 µM) | 6.25 (≈ 21.4 µM) |
